# Source: PubChem (several laboratories)
# This is a sample that favours compounds with a hit; in the whole collection about 1.9% have one here.
# NCF1 inh = inhibitors of human p47phox binding; P14598; hit rate 0.53% among 220,000; inhibition, % at 24.7 µM; p47phox/p22phox peptide binding, fluorescence polarization, 2 h; AID 1274;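 active = inhibition above about 30%, limit read from the data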;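 also: 0% = p47phox with labelled peptide and 100% = labelled peptide alone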
# Dynein transport = blocks dynein driven cargo transport along microtubules; 3617.4 mouse cells, GR-EGFP nuclear translocation imaging; test concentration mostly 20 µM; stimulated with dexamethasone, 1 µM; active compounds read low; hit rate 0.47% among 220,000; z-score, hits read low;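 active = plate z-score of nuclear minus cytoplasmic receptor signal below a set negative limit, without overly bright fluorescence or cell loss, cut at about -3.5 in these data, passing the limit was not always enough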;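 also: z-score of nuclear minus cytoplasmic ring GR-EGFP intensity difference per well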
#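 Buffer or medium: tet-free medium with charcoal-stripped serum / Also added: dexamethasone agonist, 1.0 µM final, for 30 min / Timing: induction 48 h, compound 1 h, agonist 30 min / Measured by: high-content fluorescence imaging after fixation / Read-out: nuclear-to-cytoplasmic GR-EGFP distribution per well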
# RAM network inh = blocks the yeast RAM network; S. cerevisiae dse1pr::URA3 reporter, 5-FOA growth OD615, 2 d; analog-sensitive cbk1-as2 kinase mutant strain; inhibition, % at 50 µM; hit rate 1.8% among 190,000;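 active = inhibition above a set limit, 3 SD over mean compound inhibition, cut at about 8.4% in these data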;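 also: 0% = DMSO-only wells with no growth and 100% = 10 µM 1-NA-PP1 full growth; inhibition rescues growth on 5-FOA so higher OD means more RAM inhibition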
# pCIP destab = compounds decreasing mouse p/CIP protein stability; Q05BA5; F442A p/CIP-EGFP cells, EGFP fluorescence, 16 h; decrease of EGFP signal, % at 10 µM; hit rate 0.01% among 290,000;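 active = EGFP signal decrease of at least 30% at 10 µM or well 3 SD below plate mean, unless failing retest; inactive = the rest, including hits failing retest or dose response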
# Dynein inh conf = dynein cargo transport inhibition, confirmation; 3617.4 GR-EGFP nuclear translocation imaging, dexamethasone-induced; shares compounds with Dynein transport; AID 463116; hit rate 69% among 1,000; calls only at 20 µM;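 active = inhibition of receptor movement into the nucleus at or above a set limit in both runs, with normal cell brightness and cell count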;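 also: dexamethasone at 1 µM final in well for 30 min; nuclear minus cytoplasmic GR-EGFP mean intensity difference in channel 2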
# * = called active by the depositor; i = inactive; ? = inconclusive; . = no result given; + = active, no number.
SMILES,NCF1 inh,Dynein transport,RAM network inh,pCIP destab,Dynein inh conf
CCCOc1ccc(N2CC(C(=O)NCCc3ccc(OC)c(OC)c3)CC2=O)cc1 (stereo not drawn),.,-0.94,1,-3,.
CCOC(=O)c1c(NC(=O)CCl)sc(CN(C)C)c1-c1ccccc1,-8,-5.2*,0,-2,+
O=C(OCC#CCSc1nc2ccccc2o1)c1ccco1,-7,-0.9,1,-1,.
COC(=O)c1c(C)c2c(C)cc3ccccn3c-2c1C(=O)OC,6,2.7,0,-20,.
CCOC(=O)c1c(C)[nH]c(C)c1C(=O)COC(=O)/C=C/c1cccc(F)c1,-3,1.9,4,-2,.
CCC(=O)N(CCc1ccccc1)Cc1cc2cc(OC)ccc2[nH]c1=O,-4,-0.42,.,4,.
COc1ccccc1-[n+]1c(C)cc(/C=C2\Sc3ccccc3N2C)cc1C,-56,-5,.,-677,+
Cc1ccc(S(=O)(=O)N2CCC3(CC2)OCCO3)cc1,.,.,.,-7,.
COc1ccc(NC(=O)CSc2nccn2Cc2ccco2)cc1OC,.,.,.,1,.
CC(=O)Nc1c2c3c(cccc3n(C)c1=O)C(=O)c1ccccc1-2,-4,-0.14,1,-17,.
Cc1ccc(/C=C/C(=O)NCC2COc3ccccc3O2)o1 (stereo not drawn),-5,-6.6*,0,4,+
CCOC(=O)c1ccc(N=c2sc(C(=O)OC)cc(=O)n2Cc2ccco2)cc1,-8,-6.3*,8.6*,-4,+
COc1ccc(Nc2ncnc3scc(-c4ccc(OC)cc4)c23)cc1,-21,-0.21,6,-6,.
O=C(CN1CCCc2ccccc21)NC(=O)NC1CCCCC1,-3,-3.6,2,9,i
COc1ccc(CN=Cc2[nH]c3ccc(Br)c(Cl)c3c2O)cc1,-2,-5*,0,8,+
CCn1cnc2cc(NS(=O)(=O)c3ccc(OC)c(OC)c3)ccc21,.,.,.,-1,.
COc1ccc(C(=O)CC(=O)C(=O)Nc2ccc(C)c(Cl)c2)cc1,.,.,.,-14,.
COc1ccc(Oc2c(C(F)(F)F)oc3cc(OCC(=O)O)ccc3c2=O)cc1,.,.,.,-2,.
CCN(CC)C(=O)c1cc([N+](=O)[O-])cc2c1-c1ccc([N+](=O)[O-])cc1C2=C(C#N)C#N,-5,-4.9*,.,1,?
C=CCn1c(SCC(=O)c2ccccc2)nnc1-c1cc2ccccc2o1,7,0.25,4,-6,.
COc1ccc(CNC(=O)C2CCC(=O)N(CCCN3CCCC3=O)C2)c(OC)c1 (stereo not drawn),.,.,.,-18,.
COC(=O)c1cc(=O)n(CCc2ccc(OC)cc2)c(=Nc2ccc(F)c(Cl)c2)s1,-2,-4.4*,9.5*,10,+
CCOC(=O)c1c(NC(=O)Nc2ccc(Cl)cc2)sc(C)c1C,-12,-0.33,4,3,.
CCCn1nc([N+](=O)[O-])c(C(C#N)c2nc3ccccc3s2)c(Cl)c1=O (stereo not drawn),-5,-5.1*,6,6,+
COc1ccc(-c2csc3ncnc(Cl)c23)cc1,-1,-4.1*,4,-16,i
SMILES,NCF1 inh,Dynein transport,RAM network inh,pCIP destab,Dynein inh conf
CNC(=S)NNC(=O)c1sc2cc(C(F)(F)F)cnc2c1-c1cccnc1,-12,-0.68,0,-3,.
Cc1ccnc(N/C=C(\C#N)c2nc(-c3cccc(Br)c3)cs2)c1,-7,-12,6,-55,+
C=CCS(=O)(=O)c1nc2ccccc2s1,-3,-5.4*,0,-2,i
CC(=O)c1ccc(Sc2nnnn2-c2ccccc2)c([N+](=O)[O-])c1,-16,-4.3*,3,6,i
COC(=O)c1cc([N+](=O)[O-])c(-n2ccnc2)c([N+](=O)[O-])c1,-10,-3.5*,1,-2,+
O=c1c(Cl)c(NCCCO)cnn1-c1nc2ccccc2[nH]1,-4,-4.2*,0,-7,+
CCOc1ccc2ccccc2c1/C=N/NC(=O)c1ccncc1,.,.,.,3,.
O=C(c1ccco1)n1nc(-c2cccnc2)nc1NCc1ccco1,-10,-0.47,2,-3,.
Cn1cc(Br)c(NC(=O)/C=C/C(=O)O)n1,10,-6.2*,.,-9,+
CN1CCN(S(=O)(=O)c2ccc(Sc3nnnn3-c3ccccc3)c([N+](=O)[O-])c2)CC1,-6,-3.5*,0,2,+
COCCCNC(=O)/C(C#N)=c1\s/c(=C\c2ccccc2OC(F)F)c(=O)n1CCCOC,-4,0.34,3,-48,.
CCOC(=O)C1=C(SCC)c2cc3c(n2C1=O)CCCC3,9,-3.6*,7,-2,+
CC(=O)Nc1ccc(S(=O)(=O)NCC2CCC(C(=O)N3CC(C)CC(C)C3)CC2)cc1 (stereo not drawn),.,.,.,4,.
CCOc1ccc(S(=O)(=O)N2CCN(C(=O)c3ccncc3)CC2)cc1,.,.,.,-4,.
